Converted amounts (≈) assume the structure as drawn. The source made the active and inactive calls. The calls are words filed in the database; no cut-off is given here.
Key:
Plasmodium falciparum [1] = assay: Antiplasmodial activity against chloroquine-sensitive Plasmodium falciparum 3D7 assessed as inhibition of trophozoite stage parasite growth at IC50 after 6 hr by [3H]hypoxanthine incorporation assay; type: functional, organism-based
In short: (§1)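 P. falciparum 3D7 is synchronized with sorbitol. […] Cells are washed four times, then labelled with [3H]hypoxanthine for 24 h. Growth is given as % of untreated control for each stage, in triplicate.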

Plasmodium falciparum [2] = assay: Antiplasmodial activity against chloroquine-sensitive Plasmodium falciparum 3D7 assessed as inhibition of ring stage parasite growth at IC50 after 6 hr by [3H]hypoxanthine incorporation assay; type: functional, organism-based; in short: as §1
Plasmodium falciparum [3] = assay: Antiplasmodial activity against chloroquine-sensitive Plasmodium falciparum 3D7 assessed as inhibition of schizont stage parasite growth at IC50 after 6 hr by [3H]hypoxanthine incorporation assay; type: functional, organism-based; in short: as §1
Heme = assay: Inhibition of heme aggregation at 500 uM
In short: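 Hemin chloride stock (10 mM in 0.1 M NaOH), prepared fresh and held at 37°C for at least 1 h. Aggregation run in 20 mM sodium phosphate pH 5.2 with 25 μM initial heme at 37°C. Inhibitor dissolved in dimethylformamide or buffer. After incubation, samples centrifuged and absorbance read at 360 nm, with matching control values subtracted.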

L6 = assay: Cytotoxicity against rat L6 cells; type: cell-based

inhibition (Heme) | SMILES | growth inhibition (GI) (Plasmodium falciparum [1]) | growth inhibition (GI) (Plasmodium falciparum [2]) | growth inhibition (GI) (Plasmodium falciparum [3]) | IC50 (L6)
inactive | CCN(CC)CCCC(C)Nc1ccnc2cc(Cl)ccc12 (stereo not given) | Active | Active | Active | –
– | COc1cc([C@@H]2c3cc4c(cc3[C@H](O)[C@H]3COC(=O)[C@H]23)OCO4)cc(OC)c1OC [PODOFILOX] | – | – | – | 8 ng/mL (≈ 0.0193 µM)

Source: ChEMBL document CHEMBL1687720 (Antimicrob Agents Chemother, 2009)
